The text below walks through data of ChEMBL document CHEMBL1938298, “Synthesis and characterization of [¹²⁵I]2-iodo N-[(S)-{(S)-1-methylpiperidin-2-yl}(phenyl)methyl]3-trifluoromethyl-benzamide as novel imaging probe for glycine transporter 1” (Bioorg Med Chem, 2011).

Data set [1] addresses T1, Sodium- and chloride-dependent glycine transporter 1 (Rattus norvegicus) (UniProt P28572).
T1 sequence (whole entry): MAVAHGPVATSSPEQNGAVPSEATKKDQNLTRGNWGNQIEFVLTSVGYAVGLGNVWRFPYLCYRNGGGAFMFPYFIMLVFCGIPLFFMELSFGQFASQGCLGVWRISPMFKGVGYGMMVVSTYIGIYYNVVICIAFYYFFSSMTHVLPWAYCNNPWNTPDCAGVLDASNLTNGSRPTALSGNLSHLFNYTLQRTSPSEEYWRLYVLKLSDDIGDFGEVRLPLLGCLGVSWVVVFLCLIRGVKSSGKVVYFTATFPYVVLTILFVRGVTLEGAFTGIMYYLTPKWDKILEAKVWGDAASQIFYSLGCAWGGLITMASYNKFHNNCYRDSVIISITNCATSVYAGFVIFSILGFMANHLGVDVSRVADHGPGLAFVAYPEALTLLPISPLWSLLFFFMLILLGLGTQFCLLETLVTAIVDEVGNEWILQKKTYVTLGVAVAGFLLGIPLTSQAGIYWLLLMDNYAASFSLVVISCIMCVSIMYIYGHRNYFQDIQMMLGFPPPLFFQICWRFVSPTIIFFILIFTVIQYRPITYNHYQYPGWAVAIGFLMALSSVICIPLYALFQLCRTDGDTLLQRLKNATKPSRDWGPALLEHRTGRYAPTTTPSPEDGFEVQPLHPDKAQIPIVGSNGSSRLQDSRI
Briefly: Binding affinity to GlyT1 in rat brain thalamus at 0.03 to 0.04 nM preincubated for 20 mins in binding buffer before compound addition measured after 30 mins by autoradiography relative to control. It is filed as tissue-based. Particulars: tested as the 125I-labelled form.

Data set [2] addresses T1, Sodium- and chloride-dependent glycine transporter 1 (Rattus norvegicus). Nature of the data set: Binding affinity to GlyT1 in rat brain hippocampus at 0.03 to 0.04 nM preincubated for 20 mins in binding buffer before compound addition measured after 30 mins by autoradiography in presence of 1 mM GlyT1 substrate glycine relative to control. Particulars: tested as the 125I-labelled form. It is filed as tissue-based. A digest of the protocol: (§1)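 Rat brain sagittal sections (20 µm) preincubated 20 min at 25 °C in Tris-HCl buffer pH 7.5 (NaCl, KCl, MgCl2, CaCl2), then 30 min at 25 °C with [125I] tracer (100 kBq, 0.03–0.04 nM) plus competitor (10 µM; glycine 1 or 10 mM). Cold washes, imaging plate 3 days, ROI PSL minus background per mm². % control from ≥triplicate slices, three rats.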

Data set [3] has the same target. Briefly: Binding affinity to GlyT1 in rat brain hippocampus at 0.03 to 0.04 nM preincubated for 20 mins in binding buffer before compound addition measured after 30 mins by autoradiography in presence of GlyT1 inhibitor N-Me-SSR504734 relative to control. It is filed as tissue-based. Particulars: tested as the 125I-labelled form. A digest of the protocol:
as §1

Data set [4] concerns Mus musculus. Nature of the data set: In vivo binding affinity to GlyT1 in ddY mouse brain thalamus at 33.3 kBq, iv after 30 mins in presence of SSR504734 2 mg/kg, iv administered 15 mins prior to compound administration relative to control. The conditions noted are these: tested as the 125I-labelled form. The arrangement: dose 2 mg/kg. It counts as functional, organism-based.

The target of data set [5] is T1, Sodium- and chloride-dependent glycine transporter 1 (Rattus norvegicus). Briefly: Binding affinity to GlyT1 in rat brain corpus callosum at 0.03 to 0.04 nM preincubated for 20 mins in binding buffer before compound addition measured after 30 mins by autoradiography in presence of 0.01 mM GlyT2 inhibitor ORG25543 relative to control. It is filed as tissue-based. The conditions noted are these: tested as the 125I-labelled form. In a few lines: as §1

The target is the same in data set [6]. Nature of the data set: Binding affinity to GlyT1 in rat brain midbrain at 0.03 to 0.04 nM preincubated for 20 mins in binding buffer before compound addition measured after 30 mins by autoradiography in presence of 0.01 mM NMDA receptor glycine site antagonist L-701,324 relative to control. It counts as tissue-based. The conditions noted are these: tested as the 125I-labelled form.

In data set [7] the test system is Mus musculus. Nature of the data set: In vivo binding affinity to GlyT1 in ddY mouse brain hippocampus at 33.3 kBq, iv after 30 mins in presence of SSR504734 2 mg/kg, iv administered 15 mins prior to compound administration relative to control. It is filed as functional, organism-based. The arrangement: dose 2 mg/kg. Particulars: tested as the 125I-labelled form. In a few lines:
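Blocking study in male ddY mice (6 weeks, 30–35 g). The blocker (2 mg/kg in 30% DMSO/saline) was injected i.v. 15 min before about 33.3 kBq [125I]tracer i.v.; mice were killed at 30 or 60 min. Brains were divided into cortex, corpus callosum, hippocampus, thalamus, midbrain, medulla and cerebellum, weighed and gamma-counted as % dose/g. Values are mean ± SD, n = 5–6, compared to control by Kruskal–Wallis with Dunn's post-test.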

For data set [8], the system named is Mus musculus. Nature of the data set: In vivo binding affinity to GlyT1 in ddY mouse brain medullary region at 33.3 kBq, iv after 60 mins in presence of SSR504734 2 mg/kg, iv administered 15 mins prior to compound administration relative to control. It is filed as functional, organism-based. The arrangement: dose 2 mg/kg. Particulars: Medulla of organ, tested as the 125I-labelled form.

For data set [9], the target named is T1, Sodium- and chloride-dependent glycine transporter 1 (Rattus norvegicus). Briefly: Binding affinity to GlyT1 in rat brain midbrain at 0.03 to 0.04 nM preincubated for 20 mins in binding buffer before compound addition measured after 30 mins by autoradiography in presence of 1 mM GlyT1 substrate glycine relative to control. Particulars: tested as the 125I-labelled form. It counts as tissue-based.

Data set [10] has the same target. Briefly: Binding affinity to GlyT1 in rat brain striatum at 0.03 to 0.04 nM preincubated for 20 mins in binding buffer before compound addition measured after 30 mins by autoradiography in presence of 10 mM GlyT1 substrate glycine relative to control. Particulars: tested as the 125I-labelled form. It counts as tissue-based.
For data set [11] the target is unchanged. Nature of the data set: Binding affinity to GlyT1 in rat brain striatum at 0.03 to 0.04 nM preincubated for 20 mins in binding buffer before compound addition measured after 30 mins by autoradiography in presence of 1 mM GlyT1 substrate glycine relative to control. It is filed as tissue-based. The conditions noted are these: tested as the 125I-labelled form.

Data set [12] has the same target. Nature of the data set: Binding affinity to GlyT1 in rat brain cerebellar white matter at 0.03 to 0.04 nM preincubated for 20 mins in binding buffer before compound addition measured after 30 mins by autoradiography relative to control. It is filed as tissue-based. Particulars: tested as the 125I-labelled form.
Data set [13] has as its system Intestine. Nature of the data set: Drug uptake in ddY mouse intestine at 11.1 kBq, iv after 15 min by gamma counting. It counts as ADME, organism-based. The conditions noted are these: in vivo. In a few lines:
(§2)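 Male ddY mice (6 weeks, 30–35 g) received about 11.1 kBq [125I]tracer in 0.1 mL i.v. via tail vein. Killed at set times, organs dissected and weighed, radioactivity gamma counted. Reported as % injected dose/g tissue, mean ± SD, n = 5–6.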

A further data set deals with Kidney. Briefly: Drug uptake in ddY mouse kidney at 11.1 kBq, iv after 0.5 min by gamma counting. It is filed as ADME, organism-based. Particulars: in vivo. In a few lines: as §2
A further data set has as its system Brain. Briefly: Drug uptake in ddY mouse brain at 11.1 kBq, iv after 0.5 min by gamma counting. It counts as ADME, organism-based. The conditions noted are these: in vivo. In a few lines: as §2
Another data set has as its system Blood. Nature of the data set: Drug uptake in ddY mouse blood at 11.1 kBq, iv after 60 min by gamma counting. It counts as ADME, organism-based. Particulars: in vivo, 1 h. In a few lines:
as §2

The nature of data set [14]: Lipophilicity, log D of the compound at pH 7.4. It counts as physicochemical. The conditions noted are these: buffer.
Data set [15] concerns Intestine. Briefly: Drug uptake in ddY mouse intestine at 11.1 kBq, iv after 180 min by gamma counting. It counts as ADME, organism-based. Particulars: in vivo, 3 h. A digest of the protocol:
as §2

In another data set the test system is Spleen. Nature of the data set: Drug uptake in ddY mouse spleen at 11.1 kBq, iv after 180 min by gamma counting. It is filed as ADME, organism-based. Particulars: in vivo, 3 h. A digest of the protocol:
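Male ddY mice (6 weeks, 30–35 g) were given about 11.1 kBq of [125I]tracer in 0.1 mL i.v. via the tail vein. At each time point the animals were killed and organs dissected, weighed and gamma-counted. Uptake is expressed as % injected dose per gram of tissue, mean ± SD, n = 5–6.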

A further data set deals with Heart. Nature of the data set: Drug uptake in ddY mouse heart at 11.1 kBq, iv after 180 min by gamma counting. It counts as ADME, organism-based. Particulars: in vivo, 3 h. A digest of the protocol:
as §2

Active and inactive are the calls of the source. The calls are words filed in the database; no cut-off is given here.

Take `CN1CCCC[C@H]1[C@@H](NC(=O)c1cccc(C(F)(F)F)c1I)c1ccccc1`: the result in data set [1] and in data set [12] was Active. The Activity in data set [2] stood at 108%; in data set [3], 45.8%; in [5], 98.2%; in data set [6], 81.3%; in data set [9], 106%; in data set [10], 47.6%. In addition, the Activity in data set [11] worked out at 122%. For the same compound, the result in the data set on Mus musculus [4], in the data set with Mus musculus [7] and in the data set on Mus musculus [8] was inactive.

For `CN1CCCC[C@H]1[C@@H](NC(=O)c1cccc(C(F)(F)F)c1[125I])c1ccccc1`, the Drug uptake was 3.25 % ID/g in the data set with Intestine [13]; 4.05 % ID/g in the data set with Kidney; 0.51 % ID/g in the data set on Brain; 0.8 % ID/g with Blood; 17.13 % ID/g in the data set with Intestine [15]; 3.41 % ID/g in the data set with Spleen. Also, the Drug uptake in the data set with Heart is recorded as 1.79 % ID/g. Moreover, the logD – broadly, lipophilicity at a set pH, counting ionised and neutral species – in [14] amounted to 2.86.
